Measurements reported in ChEMBL document CHEMBL2384933, “Vitexin inhibits inflammatory pain in mice by targeting TRPV1, oxidative stress, and cytokines” (J Nat Prod, 2013).

Columns and labels:
Set-up in all cases: dose 2.5 mg/kg, route intraperitoneal
Conditions in all cases: in vivo, 168 h
Mus musculus [1] = assay: Hepatotoxicity in Swiss mouse assessed as increase in plasma ALT level at 2.5 mg/kg, ip for 7 days; format: toxicity, organism-based
In short: (§1)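 Mice dosed ip once daily for 7 days; the vehicle was saline or Tris/HCl buffer pH 8.0, with the vehicle data pooled. Plasma AST and ALT were measured with a diagnostic kit as markers of hepatotoxicity.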

Mus musculus [2] = assay: Toxicity in Swiss mouse assessed as increase in myeloperoxidase activity in stomach at 2.5 mg/kg, ip for 7 days by spectrophotometric analysis; format: organism-based
In short: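 Same daily ip dosing for 7 days. Stomach was homogenized in 50 mM K2PO4 pH 6.0 with 0.5% HTAB and spun at 16100g for 2 min. Supernatant was mixed with 50 mM phosphate pH 6.0 containing 0.167 mg/mL o-dianisidine and 0.015% H2O2, then read at 450 nm three times within 1 min. Values came from a neutrophil standard curve, as neutrophils ×10^4/mg tissue.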

Mus musculus [3] = assay: Hepatotoxicity in Swiss mouse assessed as increase in plasma AST level at 2.5 mg/kg, ip for 7 days; format: toxicity, organism-based; in short: as §1

Measured: Activity

COc1ccc2c(c1)c(CC(=O)O)c(C)n2C(=O)c1ccc(Cl)cc1 [INDOMETHACIN]
Toxic: all assays above
